We go through ten molecules from ChEMBL document CHEMBL1143285, “Synthesis and biological evaluation of 2-phenylquinolones targeted at Tat/TAR recognition” (Bioorg Med Chem Lett, 2009).

Broadly, the Ki is the equilibrium dissociation constant of an inhibitor or competing ligand from its target. As usually defined, the EC50 is the concentration that produces a half-maximal response.

Calls of active or inactive are those of the source. No cut-off for these calls is given here.

Data set [1] deals with Human immunodeficiency virus. Briefly: (§1) Inhibition of HIV Tat/TAR complex formation by fluorescence quenching assay.
The test system of data set [2] is Human immunodeficiency virus 1. Briefly: Antiviral activity against HIV1 infected in human Jurkat cells assessed as compound uptake after 3 hrs by fluorescence assay. Format: functional. Details: concentration or dose not given beside the values. The gist of the method: (§2)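 Jurkat or CEM cells (2.5 × 10⁶/well) incubated in HBSS with compound at 100 µM, 3 h, 37 °C. Cells separated from medium by centrifugation through water-impermeable silicone-oil barrier, pellet lysed overnight in 0.1 M glycine–HCl pH 3.0, spun 5 min at 5600g. Compound in supernatant quantified by fluorescence at pH 3 against per-compound titration curve; reported as % uptake.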

Data set [3] deals with CCRF-CEM. The experiment in a line: Cytotoxicity against human CEM cells at 100 uM after 72 hrs by MTT assay. Format: cell-based. The gist of the method:
(§3)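 MTT viability readout in CEM and Jurkat cells after 72 h incubation with compounds up to 100 µM; EC50 derived where applicable.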

Data set [4] concerns Jurkat. Briefly: Cytotoxicity against human Jurkat cells at 100 uM after 72 hrs by MTT assay. Format: cell-based. Put shortly: as §3
A general note: Formazan colour is commonly taken as a measure of viable cells.

Data set [5] in a line: Aqueous solubility in buffer. The data set is classed as physicochemical.
Data set [6] is described as follows: as §1. Further details: species or system Human immunodeficiency virus.
The test system of data set [7] is Human immunodeficiency virus 1. The experiment in a line: Antiviral activity against HIV1 infected in human CEM cells assessed as compound uptake after 3 hrs by fluorescence assay. Format: functional, CCRF-CEM. The gist of the method: as §2
Data set [8] deals with Human immunodeficiency virus 1. The experiment in a line: Antiviral activity against HIV1 infected in human Jurkat cells assessed as compound uptake after 3 hrs by fluorescence assay in presence of lipofectamine. The data set is classed as functional.
Data set [9] relates to Jurkat. Briefly: Cytotoxicity against human Jurkat cells after 72 hrs by MTT assay. Format: cell-based. The gist of the method:
as §3

`COc1cc(OC)c2c(=O)cc(-c3ccc(O)c(N)c3)n(C)c2c1`: in [1], the result was inactive. Further, the Activity was 25% in data set [2], “Non-toxic” in data set [3] and “Non-toxic” in [4]. Also, the solubility result in data set [5] was “Soluble”.

As for `COc1cc(OC)c2c(=O)cc(-c3ccc(OCCCN4CCCCC4)c(NC(=O)CCCN(C)C)c3)n(C)c2c1`, in data set [6], the Ki turned out to be 2600 nM. The Activity entry in [3] and in [4] was “Non-toxic” in each case. Further, in [5], the solubility result is given as “Soluble”.

`Cn1cc(C(=O)O)c(=O)c2cc(N)c(N3CCN(c4ccccn4)CC3)cc21` displayed a Ki in data set [6] of 2180 nM. Also, the Activity in data set [2] is 23.2%; in data set [7], 7.5%; in data set [3] it was “Non-toxic”; in [8] it was “<=40%”; in [4], “Non-toxic”. Further, the solubility result in data set [5] was “Soluble”.

In turn, `COc1cc(OC)c2c(=O)cc(-c3ccc(OCCCN4CCCCC4)cc3)n(C)c2c1` showed an EC50 in data set [9] of 94.7 µM. This molecule returned a Ki in data set [6] of 1020 nM. In addition, the Activity in data set [2] is reported as 3.27%. The solubility entry in data set [5] was “Soluble”.

In data set [6], `COc1cc(OC)c2c(=O)cc(-c3ccc(OCCCN)c(NC(=O)CCCN(C)C)c3)n(C)c2c1` displayed a Ki of 3030 nM. The Activity in data set [2] is 0.67%; in data set [7], 1.2%; in data set [3], “Non-toxic”; in data set [4] it was “Non-toxic”. In addition, the solubility result in data set [5] is on record as “Soluble”.

Molecule `COc1cc(OC)c2c(=O)cc(-c3ccc(OCCCN4CCN(C)CC4)c(N)c3)n(C)c2c1` gave a Ki in [6] of 1580 nM. Also, the Activity in data set [2] is 0.82%; in data set [7], 1.1%; in data set [3], “Non-toxic”; in [4], “Non-toxic”. The solubility entry in [5] is recorded as “Soluble”.

In the case of `COc1cc(OC)c2c(=O)cc(-c3ccc(OCCCN4CCN(C)CC4)c(NC(=O)CCCN(C)C)c3)n(C)c2c1`, the outcome in data set [1] was inactive. For the same molecule, the Activity entry in data set [3] and in [4] was “Non-toxic” each time. Also, the solubility entry in data set [5] is listed as “Soluble”.

On to `COc1cc(OC)c2c(=O)cc(-c3ccc(OCCCN)c(N)c3)n(C)c2c1`, for which, in data set [6], the inhibition constant (Ki) was 3850 nM. For the same molecule, the Activity entry in [3] and in data set [4] was “Non-toxic” each time. Further, the solubility result in data set [5] is “Soluble”.

Take `COc1cc(OC)c2c(=O)cc(-c3ccc(OCCCN4CCCCC4)c(N)c3)n(C)c2c1`: in data set [6], the affinity corresponds to a Ki of 1950 nM. The Activity in data set [2] is reported as 0.94%; in data set [7], 1.8%; in [3], “Non-toxic”; in [4] it was “Non-toxic”. In addition, the solubility result in data set [5] is reported as “Soluble”.

On to `COc1cc(OC)c2c(=O)cc(-c3ccc(OCCCN)c(NC(=O)CCc4cccnc4)c3)n(C)c2c1`, for which the outcome in data set [1] was inactive. Moreover, the Activity entry in data set [3] and in data set [4] was “Non-toxic” in each case. Further, the solubility result in [5] is “Soluble”.
